Experimental findings from ChEMBL document CHEMBL4346701, “Synthesis and biological evaluation of tryptophan-derived rhodanine derivatives as PTP1B inhibitors and anti-bacterial agents” (Eur J Med Chem, 2019) are described below.

Assay [1] has as its target T1, Tyrosine-protein phosphatase non-receptor type 1 (Homo sapiens, UniProt P18031).
T1 sequence (P18031 whole entry): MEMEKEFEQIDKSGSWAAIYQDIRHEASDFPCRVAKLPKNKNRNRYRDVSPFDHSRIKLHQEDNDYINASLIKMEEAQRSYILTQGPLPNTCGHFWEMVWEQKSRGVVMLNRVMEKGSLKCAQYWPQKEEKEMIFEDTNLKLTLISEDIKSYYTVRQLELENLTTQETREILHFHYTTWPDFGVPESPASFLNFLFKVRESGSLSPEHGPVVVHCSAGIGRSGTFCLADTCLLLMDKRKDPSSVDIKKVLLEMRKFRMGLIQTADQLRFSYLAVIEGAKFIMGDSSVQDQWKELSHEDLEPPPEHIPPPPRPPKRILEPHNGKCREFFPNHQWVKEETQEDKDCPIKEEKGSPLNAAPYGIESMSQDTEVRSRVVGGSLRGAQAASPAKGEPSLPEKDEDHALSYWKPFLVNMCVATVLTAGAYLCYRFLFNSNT
Kind of assay: Inhibition of human recombinant GST-tagged PTP1B expressed in Escherichia coli BL21 (DE3) using pNPP as substrate measured for 2 mins by colorimetric analysis.

The species entered for assay [2] is Homo sapiens. Kind of assay: Selectivity ratio of IC50 for human recombinant GST-tagged SHP2 to IC50 for human recombinant GST-tagged PTP1B.
Assay [3] concerns Staphylococcus aureus. In words: Antibacterial activity against Staphylococcus aureus KCTC209 assessed as reduction in bacterial cell growth incubated for 24 hrs by ELISA. In kind it is functional. The conditions noted are these: KCTC209, 24 h. Put shortly: (§1)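 MICs determined by serial dilution in 96-well microtiter plates. The strain panel included Gram-positive S. aureus strains and multidrug-resistant clinical isolates. Gatifloxacin, moxifloxacin, norfloxacin and oxacillin served as antibacterial positive controls.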

For assay [4], the target named is T2, Receptor-type tyrosine-protein phosphatase F (Homo sapiens, UniProt P10586). In words: Inhibition of human recombinant GST-tagged LAR (catalytic domain 1275 to 1613 residues) expressed in Escherichia coli BL21 (DE3) using pNPP as substrate at 20 ug/ml measured for 2 mins by colorimetric analysis. Put shortly: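 Single-concentration screen at 20 µg/mL in the pNPP phosphatase assay.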

For assay [5], the system named is Staphylococcus aureus. Kind of assay: Antibacterial activity against Methicillin-resistant Staphylococcus aureus CCARM 3167 assessed as reduction in bacterial cell growth incubated for 24 hrs by ELISA. In kind it is functional. The conditions noted are these: CCARM 3167, 24 h. Put shortly: as §1
In general terms: In an ELISA, binding on a coated surface is turned into a signal by an enzyme label.

The species named for assay [6] is Homo sapiens. Kind of assay: Selectivity ratio of IC50 for human recombinant GST-tagged SHP1 to IC50 for human recombinant GST-tagged PTP1B.
Assay [7] has as its system Staphylococcus aureus. In words: Antibacterial activity against Quinolone-resistant Staphylococcus aureus CCARM 3505 assessed as reduction in bacterial cell growth incubated for 24 hrs by ELISA. Type of assay: functional. As to conditions: CCARM 3505, 24 h. Put shortly:
as §1

In assay [8] the test system is Staphylococcus aureus. Kind of assay: Antibacterial activity against Methicillin-resistant Staphylococcus aureus CCARM 3506 assessed as reduction in bacterial cell growth incubated for 24 hrs by ELISA. Type of assay: functional. The conditions noted are these: CCARM 3506, 24 h. Put shortly: as §1
The test system of the next assay is Pseudomonas aeruginosa. Kind of assay: Antibacterial activity against Pseudomonas aeruginosa 2742 assessed as reduction in bacterial cell growth incubated for 24 hrs by ELISA. Type of assay: functional. As to conditions: Pseudomonas aeruginosa, 2742, 24 h. Put shortly: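 MIC determined by serial dilution in 96-well microtiter plates. Strains used were E. coli 1924 and P. aeruginosa 2742 (Gram-negative), S. mutans 3289 (Gram-positive) and the fungus C. albicans 7535. Gatifloxacin, moxifloxacin, norfloxacin and oxacillin served as antibacterial reference agents, and fluconazole as the antifungal reference.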

Assay [9] addresses T2, Receptor-type tyrosine-protein phosphatase F. In words: Inhibition of human recombinant GST-tagged LAR (catalytic domain 1275 to 1613 residues) expressed in Escherichia coli BL21 (DE3) using pNPP as substrate measured for 2 mins by colorimetric analysis.
Assay [10] has as its target T3, Tyrosine-protein phosphatase non-receptor type 1 (Homo sapiens) (UniProt P18031).
T3 sequence (whole entry): T1 sequence (P18031 whole entry)
In words: Inhibition of human recombinant GST-tagged PTP1B expressed in Escherichia coli BL21 (DE3) using pNPP as substrate incubated for 4 to 16 mins and measured for 2 mins by colorimetric analysis. The conditions noted are these: TDE = time-dependent effect. Put shortly: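 pNPP used as the phosphatase substrate, with the enzyme assay following earlier published work. IC50 obtained by regression analysis and reported as mean ± SD of three replications.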

For assay [11], the target named is T3, Tyrosine-protein phosphatase non-receptor type 1 (Homo sapiens). In words: Competitive inhibition of human recombinant GST-tagged PTP1B expressed in Escherichia coli BL21 (DE3) using pNPP as substrate assessed as increase in Km value measured for 2 mins by colorimetric analysis.
Assay [12] shares this target. In words: Potency index, ratio of IC50 of oleanolic acid to IC50 of compound inhibition of human recombinant GST-tagged PTP1B expressed in Escherichia coli BL21 (DE3) using pNPP as substrate measured for 2 mins by colorimetric analysis.
Assay [13] shares this target. Kind of assay: Competitive inhibition of human recombinant GST-tagged PTP1B expressed in Escherichia coli BL21 (DE3) using pNPP as substrate assessed as unchanged Vmax value measured for 2 mins by colorimetric analysis.
Assay [14] deals with T1, Tyrosine-protein phosphatase non-receptor type 1. Kind of assay: Competitive inhibition of human recombinant GST-tagged PTP1B expressed in Escherichia coli BL21 (DE3) using pNPP as substrate assessed as inhibitor constant measured for 2 mins by colorimetric analysis.
Assay [15] deals with Staphylococcus aureus. Kind of assay: Potency index, ratio of MIC of gatifloxacin to MIC of compound for antibacterial activity against Staphylococcus aureus KCTC503 assessed as reduction in bacterial cell growth incubated for 24 hrs by ELISA. Type of assay: functional.

Converted amounts (≈) assume the structure as drawn. The source made the active and inactive calls. Where only a bound is given, the exact number is not on record here.

T2 sequence (P10586 whole entry, the tested form may be a part): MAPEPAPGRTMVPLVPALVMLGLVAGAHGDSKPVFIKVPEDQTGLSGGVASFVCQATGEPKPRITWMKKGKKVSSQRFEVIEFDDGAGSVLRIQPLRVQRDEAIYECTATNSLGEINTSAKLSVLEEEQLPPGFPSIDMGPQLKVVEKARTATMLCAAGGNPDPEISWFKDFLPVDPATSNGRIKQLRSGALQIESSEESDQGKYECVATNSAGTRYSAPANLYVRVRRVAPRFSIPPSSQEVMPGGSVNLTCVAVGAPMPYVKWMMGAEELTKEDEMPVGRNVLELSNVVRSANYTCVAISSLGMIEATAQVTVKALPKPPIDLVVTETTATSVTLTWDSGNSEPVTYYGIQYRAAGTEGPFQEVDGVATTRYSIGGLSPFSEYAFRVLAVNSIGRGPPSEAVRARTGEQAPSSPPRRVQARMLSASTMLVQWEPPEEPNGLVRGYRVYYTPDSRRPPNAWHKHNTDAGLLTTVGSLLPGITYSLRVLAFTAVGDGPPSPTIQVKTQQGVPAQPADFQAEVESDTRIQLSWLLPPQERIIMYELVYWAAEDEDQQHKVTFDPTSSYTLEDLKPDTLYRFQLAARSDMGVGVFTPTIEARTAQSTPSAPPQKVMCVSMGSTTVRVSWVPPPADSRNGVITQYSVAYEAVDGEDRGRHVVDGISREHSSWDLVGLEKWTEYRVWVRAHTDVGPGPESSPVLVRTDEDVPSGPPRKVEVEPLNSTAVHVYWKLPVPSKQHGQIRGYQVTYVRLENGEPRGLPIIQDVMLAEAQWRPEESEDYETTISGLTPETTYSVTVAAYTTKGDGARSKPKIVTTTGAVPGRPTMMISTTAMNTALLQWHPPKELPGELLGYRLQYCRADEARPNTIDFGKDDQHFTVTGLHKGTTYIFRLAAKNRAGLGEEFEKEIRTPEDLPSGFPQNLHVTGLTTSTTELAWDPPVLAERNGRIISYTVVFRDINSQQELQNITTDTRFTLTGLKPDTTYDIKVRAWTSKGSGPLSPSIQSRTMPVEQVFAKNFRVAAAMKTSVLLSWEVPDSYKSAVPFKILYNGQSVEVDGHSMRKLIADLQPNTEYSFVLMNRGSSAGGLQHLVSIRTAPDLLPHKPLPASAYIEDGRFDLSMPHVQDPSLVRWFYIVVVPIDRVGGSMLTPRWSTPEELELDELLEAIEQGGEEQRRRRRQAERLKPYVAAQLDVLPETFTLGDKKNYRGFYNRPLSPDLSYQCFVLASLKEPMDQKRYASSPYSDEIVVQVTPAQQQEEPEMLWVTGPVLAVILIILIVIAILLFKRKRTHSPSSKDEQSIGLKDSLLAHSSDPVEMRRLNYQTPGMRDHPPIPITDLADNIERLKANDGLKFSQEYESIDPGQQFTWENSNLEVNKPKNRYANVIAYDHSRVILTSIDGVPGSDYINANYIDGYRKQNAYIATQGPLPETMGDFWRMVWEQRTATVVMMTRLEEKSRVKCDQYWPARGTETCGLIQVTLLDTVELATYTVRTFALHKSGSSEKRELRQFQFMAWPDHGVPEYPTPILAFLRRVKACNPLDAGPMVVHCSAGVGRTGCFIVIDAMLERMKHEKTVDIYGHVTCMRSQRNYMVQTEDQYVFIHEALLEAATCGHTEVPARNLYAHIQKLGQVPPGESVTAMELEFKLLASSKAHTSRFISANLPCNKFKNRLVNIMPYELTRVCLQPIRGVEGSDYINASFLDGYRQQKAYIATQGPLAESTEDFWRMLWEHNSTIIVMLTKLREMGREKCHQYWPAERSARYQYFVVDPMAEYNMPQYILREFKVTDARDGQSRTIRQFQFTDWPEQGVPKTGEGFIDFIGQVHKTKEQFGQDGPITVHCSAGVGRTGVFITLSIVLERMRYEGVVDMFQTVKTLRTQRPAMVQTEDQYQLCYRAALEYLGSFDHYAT

Turning to `O=C(O)C(Cc1c[nH]c2ccccc12)N1C(=O)/C(=C/c2ccc3cc(OCc4ccc(Cl)cc4Cl)ccc3c2)SC1=S` (stereo not drawn), the IC50 – broadly, the concentration needed to halve the response being measured – in [1] is 540 nM. The Ratio IC50 in the assay filed under Homo sapiens [2] lay within 9 to 10; in the assay filed under Homo sapiens [6], 3 to 6. Moreover, the MIC (commonly the smallest concentration in the dilution series that meets the test's criterion for growth inhibition) is 4 µg/mL (≈ 6.31 µM) with Staphylococcus aureus [3]; 4 µg/mL (≈ 6.31 µM) with Staphylococcus aureus [5]; 4 µg/mL (≈ 6.31 µM) with Staphylococcus aureus [7]; 8 µg/mL (≈ 12.6 µM) in the assay on Staphylococcus aureus [8]; over 64 µg/mL with Pseudomonas aeruginosa. Also, the inhibition entry in [4] is “inactive”.
Take `O=C(O)C(Cc1c[nH]c2ccccc12)N1C(=O)/C(=C/c2ccc3cc(OCc4ccc(Br)cc4)ccc3c2)SC1=S` (stereo not drawn): the IC50 is 360 nM in [1] and 29100 nM in [9]. In addition, in [10], the inhibition result was “Tde”. For the same molecule, the Ratio IC50 in the assay filed under Homo sapiens [2] is 9 to 10; in the assay listed under Homo sapiens [6] it was 3 to 6; in assay [12], 8. Besides, the MIC with Staphylococcus aureus [3] was 2 µg/mL (≈ 3.11 µM); with Staphylococcus aureus [5], 4 µg/mL (≈ 6.22 µM); in the assay with Staphylococcus aureus [7], 4 µg/mL (≈ 6.22 µM); with Staphylococcus aureus [8], 4 µg/mL (≈ 6.22 µM); in the assay on Pseudomonas aeruginosa, over 64 µg/mL. Also, the inhibition result in assay [11] and in [13] was “Active” throughout. The Ki (usually a measure of affinity in units of concentration, obtained from inhibition or displacement) in [14] stood at 70 nM.
Consider `Cc1ccc(COc2ccc3cc(/C=C4\SC(=S)N(C(Cc5c[nH]c6ccccc56)C(=O)O)C4=O)ccc3c2)cc1` (stereo not drawn), for which the IC50 in assay [1] worked out at 640 nM. Moreover, the Ratio IC50 fell in the range of 9 to 10 in the assay listed under Homo sapiens [2] and 3 to 6 in the assay listed under Homo sapiens [6]. In addition, the MIC with Staphylococcus aureus [3] was 2 µg/mL (≈ 3.46 µM); in the assay on Staphylococcus aureus [5] it was 2 µg/mL (≈ 3.46 µM); in the assay on Staphylococcus aureus [7], 2 µg/mL (≈ 3.46 µM); in the assay with Staphylococcus aureus [8], 8 µg/mL (≈ 13.8 µM); in the assay on Pseudomonas aeruginosa, over 64 µg/mL. In assay [4], the inhibition entry is “inactive”. In the assay with Staphylococcus aureus [15], the Ratio was found to be 2.
